The values that follow come from article PMC11455733 (Drugs in R&D, 2024).

Structures are written as SMILES.

Data set [1] can be described thus: 10-day daily IP administration, body weight. The data set is classed as in vivo, C57BL/6 mice. The method, boiled down: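 Body weights were recorded daily and again on day 11, before euthanasia. Mice were C57BL/6 of both sexes (7–12 weeks; n = 8 per group, equal males and females), with sex data combined. Dosing was IP once daily for 10 days with vehicle (DMSO diluted 10%/90% vol/vol in 0.5% Methocel/0.9% NaCl) or test compound. Groups were compared by ANOVA followed by unpaired t test.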

A short description of data set [2]: Solubility in water or saline. Format: physicochemical.
Data set [3] in a line: 10-day daily IP administration, complete blood count. Format: in vivo, C57BL/6 mice. The note with it: 20.0 mg/kg IP daily for 10 days, day 11, vs vehicle. The method, boiled down: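 Blood was collected postmortem on day 11 and run on a veterinary haematology analyser for complete blood count. Mice were male and female C57BL/6 (7–12 weeks; n = 8 per group), dosed IP daily for 10 days with vehicle (DMSO/0.5% Methocel in saline, 10%/90% vol/vol) or test compound. Analysis was ANOVA, then unpaired Student t test.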

A further data set has as its system lung, liver, and kidney. The experiment in a line: 10-day daily IP administration, H&E histology scoring. Format: in vivo, C57BL/6 mice. The note with it: 20.0 mg/kg IP daily for 10 days, all parameters. The method, boiled down: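 Male and female C57BL/6 mice (7–12 weeks; n = 8 per group, equal sexes) got IP vehicle (DMSO then 0.5% Methocel in 0.9% NaCl, 10%/90% vol/vol) or test compound daily from day 0 for 10 days. On day 11, organs were fixed in 10% neutral formalin and paraffin-embedded. 5 μm H&E sections were graded blindly by a pathologist over the whole section area.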

Data set [4] deals with IL-1β, IL-6, and TNFα in total lung homogenates. The experiment in a line: 10-day daily IP administration, lung cytokines by ELISA. Format: in vivo, C57BL/6 mice. The note with it: 20.0 mg/kg IP daily for 10 days, day 11, vs vehicle. The procedure, abridged:
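On day 11, IL-1β, IL-6 and TNFα were measured by mouse ELISA kits in total lung homogenates. Mice were C57BL/6 of both sexes (7–12 weeks; n = 8 per group), given daily IP vehicle (DMSO/0.5% Methocel in 0.9% NaCl, 10%/90% vol/vol) or test compound for 10 days. Analysis was ANOVA followed by unpaired t test.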
Background: In an ELISA, binding on a coated surface is turned into a signal by an enzyme label.

Data set [5] in a line: 10-day daily IP administration, serum chemistry. Format: in vivo, C57BL/6 mice. The note with it: 20.0 mg/kg IP daily for 10 days, day 11, vs vehicle. The procedure, abridged: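 Serum was prepared from postmortem blood on day 11 and analysed on a chemistry analyser per the manufacturer's instructions. Mice were C57BL/6 of both sexes (7–12 weeks; n = 8 per group), dosed IP daily for 10 days with vehicle (DMSO/0.5% Methocel in 0.9% NaCl, 10%/90% vol/vol) or test compound. Analysis was ANOVA, then unpaired t test.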

For data set [6], the system named is Col1a1 and Fn mRNA in total lung RNA. The data set can be described thus: 10-day daily IP administration, lung extracellular matrix mRNA by qPCR. The note with it: 20.0 mg/kg IP daily for 10 days, day 11, vs vehicle. The data set is classed as in vivo, C57BL/6 mice. The method, boiled down: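 Lung tissue was taken on day 11, after 10 days of daily IP vehicle (DMSO/0.5% Methocel-saline) or test compound in male and female C57BL/6 mice (n = 8 per group). Tissue was lysed and RNA purified with genomic DNA removal. cDNA was made with oligo(dT) plus random hexamers, then SYBR green real-time PCR was run. Col1a1 and Fn were expressed as ratios to B2M.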
(Real-time PCR tracks product formation cycle by cycle.)

The subject of another data set is EphB2. The note with it: cited from earlier work.
The mark [7] stands for this setting: within normal published parameters.

Regarding `CCN1CCN(Cc2ccc(NC(=O)c3ccc(C)c(NC(=O)c4cncc(-c5cccs5)c4)c3)cc2C(F)(F)F)CC1` [ALW-II-41-27], the “daily and ending weight loss” value in data set [1] (20.0 mg/kg IP daily for 10 days, vs vehicle) is “no significant changes”. Besides, the tolerability result in data set [1] (20.0 mg/kg IP once a day in mice) is reported as “well tolerated”. Moreover, the “solubility in water or saline” value in data set [2] is given as “lack of solubility”. In addition, the “CBC parameters other than NEU and RBC” value in data set [3] is given as “no significant differences”. In data set [3] (setting [7]), the “neutrophil (NEU) count” value is “significantly higher” and the “red blood cell (RBC) count” value is “significantly higher”. The “histology score (0 normal to 4+), lung, liver, and kidney” value with lung, liver, and kidney was 0. In data set [4], the “IL-1β in whole-lung lysates” value is “No significant alterations”, the “IL-6 in whole-lung lysates” value is “No significant alterations” and the “TNF-α in whole-lung lysates” value was “No significant alterations”. Further, the “serum chemistry parameters other than creatinine” value in data set [5] was “no significant changes”. For the same compound, in data set [6], the “Col1a1 mRNA expression (ratio to B2M) in lung” value is on record as “no significant differences” and the “Fn mRNA expression (ratio to B2M) in lung” value is listed as “no significant differences”. Besides, the “inhibition of the Ephrin receptor EphB2” value with EphB2 is “shown to inhibit”.
